The source made the active and inactive calls. No cut-off for these calls is given here.
Tests used:
[1] = molecular target: T1, Beta-secretase 1 (Homo sapiens, UniProt P56817); assay: Inhibition of human recombinant BACE1 pre-incubated with enzyme for 60 mins before fluorescent substrate addition FRET method
[2] = molecular target: T1, Beta-secretase 1; assay: Inhibition of BACE1 in HEK293 cells stably expressing APPSW assessed as reduction in Abeta40 level incubated overnight at 0.0005 to 10 uM by ELISA method; assay type: cell-based
[3] = test system: Rattus norvegicus; assay: Reduction in Abeta40 level in Sprague-Dawley rat CSF at 3 mg/kg, po administered as single dose after 4 hrs by immunoassay; assay type: functional, organism-based; set-up: dose 3 mg/kg
In short: (§1)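 Male Sprague–Dawley rats received a single oral dose. Aβ40 was measured in CSF and brain 4 h later and reported as % reduction. EC50 is expressed as unbound plasma concentration.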

[4] = test system: Rhesus monkey; assay: Reduction in Abeta40 level in rhesus monkey CSF at 5 mg/kg, po administered as single dose by ELISA method; assay type: functional, organism-based; set-up: dose 5 mg/kg; details: Macaca mulatta
In short: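 Rhesus monkey time-course PD study after a 5 mg/kg oral dose, with CSF Aβ40 followed over time. An indirect response PK–PD model generated the in vivo unbound plasma IC50.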

[5] = test system: Rattus norvegicus; assay: Reduction in Abeta40 level in Sprague-Dawley rat CSF at 3 mg/kg, po administered as single dose by immunoassay; assay type: functional; in short: as §1
[6] = test system: Rattus norvegicus; assay: Reduction in Abeta40 level in Sprague-Dawley rat CSF at 10 mg/kg, po administered as single dose by immunoassay; assay type: functional; in short: as §1

T1 sequence (P56817 whole entry): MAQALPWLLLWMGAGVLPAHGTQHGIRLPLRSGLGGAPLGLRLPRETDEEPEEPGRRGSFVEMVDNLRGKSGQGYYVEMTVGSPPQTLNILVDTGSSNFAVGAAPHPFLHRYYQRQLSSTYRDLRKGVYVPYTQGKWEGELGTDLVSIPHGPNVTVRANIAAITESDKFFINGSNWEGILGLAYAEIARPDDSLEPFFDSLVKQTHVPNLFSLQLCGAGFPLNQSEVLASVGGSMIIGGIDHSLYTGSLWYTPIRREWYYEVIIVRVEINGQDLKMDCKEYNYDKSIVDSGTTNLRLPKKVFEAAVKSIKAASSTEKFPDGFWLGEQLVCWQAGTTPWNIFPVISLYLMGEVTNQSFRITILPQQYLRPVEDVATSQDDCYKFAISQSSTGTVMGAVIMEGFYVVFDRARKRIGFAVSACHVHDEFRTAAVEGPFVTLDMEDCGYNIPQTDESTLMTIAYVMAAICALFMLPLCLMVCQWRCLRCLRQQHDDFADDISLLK

Structure (SMILES)	IC50 [1] [nM]	IC50 [2] [nM]	further results
Cc1cc(-c2cc3c(c(F)n2)Oc2ccc(-c4cccnc4F)cc2[C@@]32COC(N)=N2)on1	0.3	23	
NC1=N[C@@]2(CO1)c1cc(-c3cccnc3F)ccc1Oc1c2cc(N2CC[C@@H](F)C2)nc1F	0.2	3	
NC1=N[C@@]2(CO1)c1cc(-c3cccnc3F)ccc1Oc1c2cc(C2=CCOCC2)nc1F	0.3	4	
NC1=N[C@@]2(CO1)c1cc(-c3ncccc3F)ccc1Oc1c2cc(C2=CCCOC2)nc1F	0.3	4	inhibition [3]: Active; inhibition [4]: Active
NC1=N[C@@]2(CO1)c1cc(-c3cccnc3F)ccc1Oc1c2cc(-c2ccncc2)nc1F			inhibition in vivo at 3 mg/kg [5]: 36%
NC1=N[C@@]2(CO1)c1cc(-c3cccnc3F)ccc1Oc1c2cc(-c2ccccc2)nc1F	0.7	8	inhibition in vivo at 10 mg/kg [6]: 75%

Further molecules by falling IC50 [2], results first:

IC50 [1] [nM]	IC50 [2] [nM]	Structure (SMILES)	further results
	12	Cc1cc(-c2cc3c(c(F)n2)Oc2ccc(-c4cccnc4F)cc2[C@@]32COC(N)=N2)ccn1	
0.4	6.5	NC1=N[C@@]2(CO1)c1cc(-c3cccnc3F)ccc1Oc1c2cc(-c2ccnc(F)c2)nc1F	inhibition in vivo at 3 mg/kg [5]: 58%
	6	NC1=N[C@@]2(CO1)c1cc(-c3cccnc3F)ccc1Oc1c2cc(N2CCC(F)(F)CC2)nc1F	
	5	NC1=N[C@@]2(CO1)c1cc(-c3cccnc3F)ccc1Oc1c2cc(N2CCOCC2)nc1F	inhibition in vivo at 3 mg/kg [5]: 69%
	4.8	NC1=N[C@@]2(CO1)c1cc(-c3cccnc3F)ccc1Oc1c2cc(C2=CCCCO2)nc1F	
	4	NC1=N[C@@]2(CO1)c1cc(-c3cccnc3F)ccc1Oc1c2cc(N2CCC(F)(F)C2)nc1F	

— ChEMBL document CHEMBL3393040, “An Orally Available BACE1 Inhibitor That Affords Robust CNS Aβ Reduction without Cardiovascular Liabilities” (ACS Med Chem Lett, 2015)
